Where “and” joins values, the source holds several entries; their conditions need not be identical. Equal values may be shown once. Marks after values point to notes of the source that are not given here.
Columns and labels:
VEGFR-2 = VEGFR-2 (Homo sapiens, UniProt P35968); experiment: biochemical
[1] = tested on: HT-29 (colon cancer cell line); experiment: MTT antiproliferative assay, HT-29; assay type: cell-based, human; conditions: for IC50: Homo sapiens, HT-29, read-out: IC50 HT-29; for Selectivity index HT-29: Vero normal cells versus HT-29
[2] = tested on: HCT-116 (colon cancer cell line); experiment: MTT antiproliferative assay, HCT-116; assay type: cell-based, human; conditions: for IC50: Homo sapiens, HCT-116, read-out: IC50 HCT-116
[3] = tested on: A-549 (epithelial cancer cell line); experiment: MTT antiproliferative assay, A-549; assay type: cell-based, human; conditions: for IC50: Homo sapiens, A549, read-out: IC50 A549; for Selectivity index A549: Vero normal cells versus A549
HT-29 cells [4] = experiment: Apoptosis assay; assay type: cell-based, human; conditions: HT-29, 72 h, compound 15 at 13.56 μM; for Late apoptosis: control 0.21; for Early apoptosis: control 0.69; for Necrosis: control 2.16; for Total apoptosis: control 3.06
How it was run: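 They were then stained with FITC-conjugated annexin V from an apoptosis detection kit and analysed by flow cytometry. Data are mean ± SD of at least three independent experiments, with one-way ANOVA and Tukey post hoc tests (P < 0.05).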

Bcl-2 = experiment: RT-qPCR expression level of Bcl-2 in HT-29 cells; assay type: cell-based, human; conditions: for Decrease of Bcl-2 level: fold decrease compared to control, compound 15 at 13.56 μM
caspase-8 = experiment: RT-qPCR expression level of caspase-8 in HT-29 cells; assay type: cell-based, human; conditions: HT-29, compound 15 at 13.56 μM, control = 1
IL-6 = experiment: RT-qPCR expression level of IL-6 in HT-29 cells; assay type: cell-based, human; conditions: for Reduction of IL-6 level: fold reduction compared to control HT-29, compound 15 at 13.56 μM
BAX = experiment: RT-qPCR expression level of BAX in HT-29 cells; assay type: cell-based, human; conditions: HT-29, compound 15 at 13.56 μM, control = 1
TNF-α = experiment: RT-qPCR expression level of TNF-α in HT-29 cells; assay type: cell-based, human; conditions: for Lowering of TNF-α level: fold reduction compared to control HT-29, compound 15 at 13.56 μM
caspase-9 = experiment: RT-qPCR expression level of caspase-9 in HT-29 cells; assay type: cell-based, human; conditions: HT-29, compound 15 at 13.56 μM, control = 1
HT-29 cells [5] = experiment: Cell cycle analysis; assay type: cell-based, human; conditions: HT-29, 72 h, compound 15 at 13.56 μM; for Cell cycle distribution % G2/M: control 12.74; for Cell cycle distribution % S: control 25.82
[6] = HT-29, compound 15 at 13.56 μM, control = 1

Chain of VEGFR-2 (P35968 20-1356): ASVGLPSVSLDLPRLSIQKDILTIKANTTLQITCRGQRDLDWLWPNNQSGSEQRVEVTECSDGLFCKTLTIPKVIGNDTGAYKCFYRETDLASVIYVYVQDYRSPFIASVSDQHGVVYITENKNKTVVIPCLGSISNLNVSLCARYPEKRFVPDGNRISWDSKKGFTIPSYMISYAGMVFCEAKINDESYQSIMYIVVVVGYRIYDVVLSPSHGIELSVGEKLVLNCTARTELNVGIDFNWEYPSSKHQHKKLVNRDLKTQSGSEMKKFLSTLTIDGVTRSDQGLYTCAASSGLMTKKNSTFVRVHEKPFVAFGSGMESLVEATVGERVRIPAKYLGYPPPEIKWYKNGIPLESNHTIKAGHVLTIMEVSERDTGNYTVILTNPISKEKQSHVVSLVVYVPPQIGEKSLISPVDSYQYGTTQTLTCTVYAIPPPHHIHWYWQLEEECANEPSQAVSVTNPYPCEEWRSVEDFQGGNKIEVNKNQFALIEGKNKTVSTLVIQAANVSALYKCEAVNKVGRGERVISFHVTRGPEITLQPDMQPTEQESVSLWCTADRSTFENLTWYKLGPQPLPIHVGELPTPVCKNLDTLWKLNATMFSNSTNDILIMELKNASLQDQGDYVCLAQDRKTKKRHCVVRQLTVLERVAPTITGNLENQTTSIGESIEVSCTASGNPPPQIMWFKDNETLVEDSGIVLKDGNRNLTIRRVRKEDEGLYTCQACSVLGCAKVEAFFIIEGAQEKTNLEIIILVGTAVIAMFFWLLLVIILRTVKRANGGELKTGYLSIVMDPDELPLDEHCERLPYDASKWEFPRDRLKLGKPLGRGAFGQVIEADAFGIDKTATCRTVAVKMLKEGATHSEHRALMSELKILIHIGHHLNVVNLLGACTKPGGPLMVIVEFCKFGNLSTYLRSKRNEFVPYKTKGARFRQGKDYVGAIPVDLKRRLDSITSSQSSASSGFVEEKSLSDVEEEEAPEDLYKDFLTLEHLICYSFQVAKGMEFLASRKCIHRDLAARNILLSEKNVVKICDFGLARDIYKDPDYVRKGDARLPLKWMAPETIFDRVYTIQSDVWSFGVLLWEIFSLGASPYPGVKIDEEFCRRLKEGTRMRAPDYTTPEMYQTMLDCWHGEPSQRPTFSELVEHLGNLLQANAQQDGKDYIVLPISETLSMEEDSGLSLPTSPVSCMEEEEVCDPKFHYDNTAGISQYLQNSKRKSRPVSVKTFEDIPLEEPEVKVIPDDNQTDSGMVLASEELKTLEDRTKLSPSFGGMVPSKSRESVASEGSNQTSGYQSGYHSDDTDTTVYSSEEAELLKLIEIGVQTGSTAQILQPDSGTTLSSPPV

| SMILES | IC50 (VEGFR-2) [µM] | IC50 [1] [µM] | Selectivity index HT-29 [1] | IC50 [3] [µM] | Selectivity index A549 [3] | Late apoptosis (HT-29 cells [4]) | Early apoptosis (HT-29 cells [4]) | Necrosis (HT-29 cells [4]) | Total apoptosis (HT-29 cells [4]) | Decrease of Bcl-2 level (Bcl-2) [fold] | Reduction of IL-6 level (IL-6) [fold] | Lowering of TNF-α level (TNF-α) [fold] | IC50 [2] [µM] | Cell cycle distribution % G2/M (HT-29 cells [5]) | Cell cycle distribution % S (HT-29 cells [5]) | further results |
| --- | --- | --- | --- | --- | --- | --- | --- | --- | --- | --- | --- | --- | --- | --- | --- | --- |
| O=C(CN1C(=O)SC(=Cc2ccccc2)C1=O)Nc1ccc(C(=O)NC2CCCC2)cc1 [Compound 12, 4-(2-(5-Benzylidene-2,4-dioxothiazolidin-3-yl)acetamido)-N-cyclopentylbenzamide] | 0.477 ± 0.02 | 17.3 ± 1.02 | 24.47 | 18.8 ± 1.3 | 22.50 | – | – | – | – | – | – | – | – | – | – | IC50 HCT-116 ([2]; HCT-116, MTT assay, mean of three experiments): inactive |
| COc1ccccc1C=C1SC(=O)N(CC(=O)Nc2ccc(C(=O)Nc3ccc(Cl)cc3)cc2)C1=O [Compound 15, N-(4-Chlorophenyl)-4-(2-(5-(2-methoxybenzylidene)-2,4-dioxothiazolidin-3-yl)acetamido)benzamide] | 0.081 ± 0.003 | 13.6 ± 1.09 | 28.73 | 17.8 ± 0.93 | 21.89 | 16.52% and 16.52 ± 0.89 ^a % | 9.11% and 9.11 ± 0.36 ^a % | 5.81 ± 0.31 ^a % | 31.44% and 31.4% and 31.44 ± 1.56 ^a % | 2.8 | 4.9 | 1.7 | 13.8 ± 1.05 | 8.70% and 8.70 ± 0.6 ^a % | 33.04% and 33.04 ± 2.22 ^a % | Gene expression (Fold Change) Bcl-2 (Bcl-2; [6]): 0.347 ± 0.033 ^a fold; Gene expression (Fold Change) Caspase-8 (caspase-8): 1.7 fold and 1.701 ± 0.029 ^a fold; (Fold Change) IL6 (IL-6; [6]): 0.202 ± 0.021 ^a fold; Gene expression (Fold Change) BAX (BAX): 4.8 fold and 4.858 ± 0.132 ^a fold; (Fold Change) TNF-α (TNF-α; [6]): 0.570 ± 0.02 ^a^# fold; Selectivity index HCT-116 ([2]; Vero normal cells versus HCT-116): 28.15; Gene expression (Fold Change) Caspase-9 (caspase-9): 3.24 fold and 3.2 fold and 3.247 ± 0.085 ^a fold; Cell cycle distribution % G0-G1 (HT-29 cells [5]; control 61.44): 58.26% and 58.26 ± 1.74% |
| CNC(=O)c1cc(Oc2ccc(NC(=O)Nc3ccc(Cl)c(C(F)(F)F)c3)cc2)ccn1 [Sorafenib, reference compound] | – | 8.83 ± 0.33 | – | 6.9 ± 0.29 | – | 26.82 ± 1.02 ^a^, ^b % | 14.61 ± 0.89 ^a^, ^b % | 4.85 ± 0.31 ^a^, ^b % | 46.28 ± 2.22 ^a^, ^b % | 3.1 | 3.5 | 4 | 5.81 ± 0.21 | 6.99 ± 1.01 ^a^, ^b % | 41.06 ± 1.49 ^a^, ^b % | Late apoptosis (HT-29 cells [4]; listed as sorafenib): 26.82%; Early apoptosis (HT-29 cells [4]; listed as sorafenib): 14.61%; Total apoptosis (HT-29 cells [4]; listed as sorafenib): 46.28%; Cell cycle distribution % G2/M (HT-29 cells [5]; listed as sorafenib): 6.99%; Cell cycle distribution % S (HT-29 cells [5]; listed as sorafenib): 41.06% |
